CHOP inh: inhibitors of CHOP promoter induction, primary screen, cell-based, unfolded protein response, luciferase reporter. CHO-K1 CHOP-promoter luciferase, tunicamycin-induced, 15-18 h. inhibition, % at 10 µM. 220,000 compounds, 3.8% hits. AID 2732, 2010;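 active = compounds that reduced the stress-induced luciferase reporter signal by more than about 70% of percent inhibition, limit read from the data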;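 note: 0% = tunicamycin plus vehicle and 100% = wells without tunicamycin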
b-catenin transl: modulators of beta-catenin nuclear translocation, primary screen, imaging, HeLa cells, immunofluorescence, high-content. nuclear translocation activity, % at 5 µM. 190,000 compounds, 0.3% hits;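 active = nuclear translocation activity above 50% at 5 µM, with a well cell count of 50 or more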;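 note: per-cell ratio of nuclear to cytoplasmic median beta-catenin stain intensity; plate controls were DMSO negative control for no effect and GSK-3 inhibitor IX positive control for full effect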
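assay system = human HeLa cells, endogenous beta-catenin | times = compound treatment 24 h, 37°C, 5% CO2 | detection = Anti-beta-catenin immunofluorescence on PFA-fixed, Triton-permeabilized cells, DAPI nuclei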
L major viab: Leishmania major promastigote growth inhibition, primary screen; 200,000 compounds, 9% hits; inhibition, % at 10 µM; Leishmania major promastigotes, resazurin fluorescence viability; AID 1063, 2008; in the data active = inhibition above about 50%;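 note: promastigotes grown with compound for 44 hours at 28 °C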
MT stabilizer: microtubule stabilizers in HeLa cells, primary screen, imaging, high-content imaging | HeLa tubulin immunostaining HCS, 24 h; share of cells brighter than vehicle mean+2SD | % tubulin-high responders, % at 10 µM | 200,000 compounds, 0.83% hits | AID 2205, 2009;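 active = plate Z-score above 3 for both tubulin-high and condensed-nucleus cell shares, with cell loss under 80%, at 10 µM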;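 note: anti alpha tubulin signal scored within the nucleus-defined area of each cell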
Dynein transport: inhibitors of GR-EGFP nuclear translocation, primary screen, dynein cargo transport inhibitor project, imaging, high-content, 3617.4 mouse cells | test concentration mostly 20 µM; stimulated with dexamethasone, 1 µM; hits give low values | z-score, hits read low | 220,000 compounds, 0.47% hits;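 active = plate z-score of nuclear minus cytoplasmic receptor signal below a set negative limit, without overly bright fluorescence or cell loss, cut at about -3.5 in these data, passing the limit was not always enough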;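 note: z-score of nuclear minus cytoplasmic ring GR-EGFP intensity difference per well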
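Buffer or medium: tet-free, stripped-serum medium; reagent: dexamethasone at 1.0 µM final, 30 min; incubation: 48 h induction, 1 h compound, 30 min dex at 37 °C; measured by: formaldehyde fixation, Hoechst nuclear stain, 10x automated fluorescence imaging; read-out: nuclear-to-cytoplasmic GR-EGFP distribution per well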
Autophagy mod: autophagy modulators in MEF cells, primary screen, imaging, high-content, MEF GFP-LC3 | MEF GFP-LC3 puncta imaging; test concentration mostly 10 µM | calls only at 10 µM (by protocol) | 190,000 compounds, 0.98% hits;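 active = percentage of spot-positive cells more than 3 SD above its plate mean, without a fluorescence outlier flag or 80% toxicity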;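 note: spot-positive cell cutoff set from DMSO-treated cells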
* marks the source's active call; other numbers are inactive results; i = inactive; / = no result given; + = active, no number. This is a sample that favours compounds with a hit; in the whole collection about 12% have one here.

SMILES	CHOP inh	b-catenin transl	L major viab	MT stabilizer	Dynein transport	Autophagy mod
CCOc1ccc(C(=O)NCC(=O)Nc2ccc(N3CCOCC3)cc2)cc1OCC	-6	-1	0	2	-0.52	i
CCN(CCNC(=O)c1cccc(N2CCCC2=O)c1)c1ccccc1	-8	/	-1	2	1	i
Cc1ccc(NC(=O)Nc2nnc(Cc3ccc([N+](=O)[O-])cc3)s2)cc1	76*	-3	-6	4	0.54	i
C=CCn1c(O)c(N=NC(=O)c2cccnc2)c2cc(Br)ccc21	7	-2	/	/	1.7	/
COc1cc(/C=N/N(C)C)cc(Br)c1O	-10	2	/	/	0.64	/
CSc1nnc(C)c(=O)n1COC(=O)c1cc(Cl)ccc1[N+](=O)[O-]	-12	-2	-5	3	-1	i
CCOc1cccc(/C=N/Nc2ccc(S(=O)(=O)N(CC)CC)cn2)c1O	52	2	82*	4	0.95	i
CC(C)(CNC(=O)c1ccc([N+](=O)[O-])c(Cl)c1)CNC(=O)c1ccc([N+](=O)[O-])c(Cl)c1	21	/	88*	4	-1.2	i
O=C(COc1ccccc1-c1ccccc1)N/N=C/c1ccccn1	77*	-2	23	5	0.44	i
COC(=O)c1c(NC(=O)c2ccoc2C)sc2c1CCC2	54	0	-1	3	0.0083	i
CCC1CCCCN1Cc1ccc(OC)c(C)c1C (centres undefined)	11	/	8	1	-0.3	i
Cc1ccc(-c2cc(C(F)F)n3ncc(C(=O)Nc4c(C)nn(Cc5c(Cl)cccc5Cl)c4C)c3n2)cc1	91*	-3	50	6	-0.17	+
O=S(=O)(c1ccc(Cl)c(C(F)(F)F)c1)N1CCN(c2ccccn2)CC1	72*	-1	-6	5	-0.089	i
CCOC(=O)C1CCN(Cc2cc(=O)n3c(-c4ccccc4)csc3n2)CC1	-32	-1	88*	2	1.5	i
CC(=O)Nc1ccc(C(O)(C(F)(F)F)C(F)(F)F)cc1	6	0	-5	1	-0.51	i
O=C(c1nn2c(C(F)(F)F)cc(-c3cccs3)nc2c1Br)N1CCCc2ccccc21	11	/	69*	6	-0.65	i
O=C(OCCN1CCOCC1)c1ccc2c(c1)OCCO2	4	-2	-3	2	1.2	i
CN(C1CCCCC1)S(=O)(=O)c1ccc2[nH]c(=O)oc2c1	3	0	/	/	-0.24	/
COCCCNc1ncnc2ccc(C)cc12	19	-1	42	3	0.4	i
CCCc1[nH]nc2c1C(C1CCCCC1)C(C#N)=C(N)O2 (centres undefined)	48	0	93*	4	-1.2	i
Cc1ccccc1N=Nc1c(C)[nH]n(C(N)=S)c1=O	48	/	53*	4	-0.2	i
COc1ccc(NC(=O)C(CC(=O)O)C(C)c2ccccc2)cc1 (centres undefined)	11	-2	1	6	-0.97	i
CCOc1cc(C=O)ccc1OCC(=O)N1CCCC1	-11	0	-7	3	-1.5	i
C[C@H]1c2cccc(O)c2C(O)=C2C(=O)[C@]3(O)C(O)=C(C(N)=O)C(=O)[C@@H](N(C)C)[C@@H]3[C@@H](O)[C@@H]21	12	0	/	/	-0.64	/
Cc1c(-c2ccccc2)oc2c(C(=O)N3CCN(c4ccc([N+](=O)[O-])cc4)CC3)cccc2c1=O	49	-1	25	6	0.1	i
SMILES	CHOP inh	b-catenin transl	L major viab	MT stabilizer	Dynein transport	Autophagy mod
Cc1ccc(C)c(NC(=S)N(Cc2ccco2)C(C)c2cccs2)c1 (centres undefined)	-2	-6	63*	5	-0.97	i
COc1ccc2c(c1)C(c1ccc(N3CCOCC3)cc1)=NNC(c1cccnc1)=N2	11	0	4	4	0.33	i
FC(F)(F)c1cccc(N2CCN(C(=S)NC3CCCCC3)CC2)c1	61	-3	97*	2	0.44	i
c1ccc(N2CCN(c3nc(-c4ccccn4)nc4ccccc34)CC2)cc1	-24	4	100*	3	-0.8	i
O=C(COc1ccccc1)N1CCc2ccccc21	-5	/	9	2	-0.093	i
COc1ccc(C2(C(=O)NCc3ccccc3Cl)CCOCC2)cc1OC	-8	0	-6	3	-0.87	i
Cc1c(NC(=O)CSc2nc(-c3ccco3)cc(C(F)(F)F)n2)c(=O)n(-c2ccccc2)n1C	31	0	-8	4	-0.44	i
CC(C)CNS(=O)(=O)c1ccc(CCC(=O)N2CCC(C(N)=O)CC2)cc1	22	-3	-1	4	-0.2	i
Cc1ccccc1C(=O)NC(=S)Nc1ccc(S(=O)(=O)N(C)c2ccccc2)cc1	77*	0	100*	2	-0.13	i
O=S(=O)(c1cccs1)N1CCc2ccccc21	45	-4	41	2	-0.66	i
O=C(COc1cccc2ccccc12)N1c2ccccc2CCc2ccccc21	74*	/	-13	3	0.16	i
Cc1ccccc1S(=O)(=O)N(CC(O)CN1C(=O)NC(C)(C)C1=O)c1ccccc1 (centres undefined)	-6	-1	/	/	0.81	/
CN(C)CCCN(C(=O)c1cccs1)c1nc(-c2ccccc2)cs1	16	-4	100*	4	0.43	+
Cc1cc(=O)oc2cc(OCC3CC(c4ccc(Br)cc4)=NO3)ccc12 (centres undefined)	17	0	-3	20*	0.26	i
CN1/C(=C\C(=S)Nc2ccccc2)C(C)(C)c2ccccc21	-2	-5	42	2	-0.63	i
Cc1ccc(CNc2ncc(-c3ccc4c(c3)OCO4)n2C)cc1	-33	-2	88*	2	-0.13	i
Oc1cccc(/C=N/Nc2cc(N3CCCC3)nc(N3CCCC3)n2)c1	79*	-3	97*	3	-0.065	i
NC(=O)C1=C[C@@H](c2csc3ccccc23)C[C@@H](OCCCCO)O1	31	-2	5	4	1.9	i
C=CCn1c(=N)n(CC(=O)c2ccc(Br)s2)c2ccccc21	1	-5	97*	5	-0.16	i
Oc1ccccc1N=Cc1sc2ccccc2c1Cl	43	3	57*	4	0.17	i
COc1cccc(-c2cc(C(F)(F)F)nc(N3CCOCC3)n2)c1	74*	-1	20	4	1.6	i
CCc1ccccc1NC(=S)N(CCN(C)C)Cc1cccs1	5	2	-1	1	-0.59	i
